Results published in ChEMBL document CHEMBL4808161, “Structure-Activity Relationship Study of Amidobenzimidazole Analogues Leading to Potent and Systemically Administrable Stimulator of Interferon Gene (STING) Agonists” (J Med Chem, 2021).

Experiments:
[1] = molecular target: T1, Stimulator of interferon genes protein (Homo sapiens, UniProt Q86WV6); test: Activation of human STING (139 to 379 residues) expressed in THP1-Blue ISG cells at 10 uM incubated for 24 hrs by quanti-blue SEAP reporter gene assay relative to control; format: cell-based; settings: filed as activator
T1 sequence (Q86WV6 whole entry, the tested form may be a part): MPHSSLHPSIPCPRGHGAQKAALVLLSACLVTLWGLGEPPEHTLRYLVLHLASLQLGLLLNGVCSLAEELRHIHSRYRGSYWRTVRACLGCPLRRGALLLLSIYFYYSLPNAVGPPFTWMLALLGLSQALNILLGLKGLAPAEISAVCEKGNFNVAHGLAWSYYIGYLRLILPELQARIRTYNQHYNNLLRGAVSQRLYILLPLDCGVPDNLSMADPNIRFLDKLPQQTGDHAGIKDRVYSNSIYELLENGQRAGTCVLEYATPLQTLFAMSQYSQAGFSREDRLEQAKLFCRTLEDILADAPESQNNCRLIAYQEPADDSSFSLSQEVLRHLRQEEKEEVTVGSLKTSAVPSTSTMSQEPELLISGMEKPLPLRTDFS
Outline: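 THP1-Blue-ISG cells (1 × 10⁵/well) treated for 24 h; single-concentration screen at 10 μM. SEAP ISG reporter in 20 μL supernatant read with QUANTI-Blue at 650 nm. Activation given as fold over control, averaging at least two experiments.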

[2] = molecular target: T2, Stimulator of interferon genes protein (Mus musculus, UniProt Q3TBT3); test: Activation of mouse STING expressed in RAW-Lucia ISG cells incubated for 24 hrs by secreted luciferase reporter gene assay
T2 sequence (Q3TBT3 whole entry): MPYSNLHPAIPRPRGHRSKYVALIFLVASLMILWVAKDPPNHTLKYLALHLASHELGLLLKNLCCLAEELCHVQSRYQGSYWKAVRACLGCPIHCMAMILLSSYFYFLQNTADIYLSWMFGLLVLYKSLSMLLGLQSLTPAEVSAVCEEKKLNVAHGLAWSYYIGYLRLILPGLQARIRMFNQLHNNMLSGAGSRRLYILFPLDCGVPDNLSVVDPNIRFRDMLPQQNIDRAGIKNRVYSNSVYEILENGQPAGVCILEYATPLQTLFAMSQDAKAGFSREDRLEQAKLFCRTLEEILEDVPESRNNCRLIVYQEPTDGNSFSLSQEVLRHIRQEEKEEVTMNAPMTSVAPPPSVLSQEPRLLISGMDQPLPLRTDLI

[3] = molecular target: T1, Stimulator of interferon genes protein; test: Activation of human STING expressed in THP1-Dual cells incubated for 24 hrs by secreted luciferase reporter gene assay
[4] = molecular target: T3, Stimulator of interferon genes protein (Mus musculus) (UniProt Q3TBT3); test: Activation of mouse STING expressed in RAW-Lucia ISG cells at 50 uM incubated for 24 hrs by QUANTI-Luc luciferase reporter gene assay relative to control; settings: filed as activator
T3 sequence (whole entry): T2 sequence (Q3TBT3 whole entry)

[5] = molecular target: T3, Stimulator of interferon genes protein (Mus musculus); test: Activation of mouse STING expressed in RAW-Lucia ISG cells at 50 uM incubated for 24 hrs by quanti-blue SEAP reporter gene assay relative to control; format: cell-based; settings: filed as activator
[6] = molecular target: Voltage-gated inwardly rectifying potassium channel KCNH2 (Homo sapiens, UniProt Q12809); test: Inhibition of human ERG
Voltage-gated inwardly rectifying potassium channel KCNH2, sequence (Q12809 whole entry): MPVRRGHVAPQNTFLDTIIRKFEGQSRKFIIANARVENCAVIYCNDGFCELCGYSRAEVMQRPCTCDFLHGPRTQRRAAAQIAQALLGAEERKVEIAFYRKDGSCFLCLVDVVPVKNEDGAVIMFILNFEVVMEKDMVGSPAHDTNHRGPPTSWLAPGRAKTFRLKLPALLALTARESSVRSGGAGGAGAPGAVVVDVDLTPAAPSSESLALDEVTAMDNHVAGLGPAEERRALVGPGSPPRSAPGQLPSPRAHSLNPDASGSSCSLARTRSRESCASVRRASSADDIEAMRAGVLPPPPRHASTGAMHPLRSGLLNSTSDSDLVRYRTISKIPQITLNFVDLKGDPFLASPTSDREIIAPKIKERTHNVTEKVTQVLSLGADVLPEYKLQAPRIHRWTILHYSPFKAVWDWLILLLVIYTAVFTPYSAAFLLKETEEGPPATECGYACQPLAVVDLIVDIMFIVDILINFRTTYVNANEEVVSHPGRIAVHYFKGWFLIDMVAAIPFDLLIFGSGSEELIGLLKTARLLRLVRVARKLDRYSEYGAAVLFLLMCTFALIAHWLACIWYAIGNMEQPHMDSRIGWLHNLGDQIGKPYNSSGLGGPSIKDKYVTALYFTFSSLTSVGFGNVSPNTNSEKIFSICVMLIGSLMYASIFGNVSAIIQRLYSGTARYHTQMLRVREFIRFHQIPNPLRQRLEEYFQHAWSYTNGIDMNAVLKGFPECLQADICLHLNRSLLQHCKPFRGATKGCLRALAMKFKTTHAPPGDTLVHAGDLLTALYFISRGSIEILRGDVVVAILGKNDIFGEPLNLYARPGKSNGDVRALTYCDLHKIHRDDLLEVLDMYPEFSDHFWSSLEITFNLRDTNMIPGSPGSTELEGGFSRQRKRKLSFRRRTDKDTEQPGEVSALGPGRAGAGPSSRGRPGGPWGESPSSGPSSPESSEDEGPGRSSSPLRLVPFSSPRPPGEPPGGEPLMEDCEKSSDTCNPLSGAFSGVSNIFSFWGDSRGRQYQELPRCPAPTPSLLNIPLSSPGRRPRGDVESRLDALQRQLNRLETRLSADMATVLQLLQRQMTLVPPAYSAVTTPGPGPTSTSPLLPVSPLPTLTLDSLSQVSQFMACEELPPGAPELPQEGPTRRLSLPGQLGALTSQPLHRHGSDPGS

[7] = Solubility of the compound; format: physicochemical
[8] = Observed MRT infinity in rat at 1 mg/kg, iv; format: ADME, organism-based; settings: in vivo
[9] = AUClast in rat at 1 mg/kg, iv; format: ADME, organism-based; design: time 0 - last, route intravenous, dose 1 mg/kg; settings: in vivo
[10] = Observed clearance in rat at 1 mg/kg, iv; format: ADME, organism-based; settings: in vivo
[11] = Half life in rat at 1 mg/kg, iv; format: ADME, organism-based; settings: in vivo
[12] = Observed AUCinfinity in rat at 1 mg/kg, iv; format: ADME, organism-based; design: time infinity, route intravenous, dose 1 mg/kg; settings: in vivo
[13] = Observed volume of distribution at steady state in rat at 1 mg/kg, iv; format: ADME, organism-based; settings: in vivo, read-out: Vdss

Structure (SMILES)	fold change (FC) [1]	EC50 [2] [µM]	EC50 [3] [nM]	fold change (FC) [4]	fold change (FC) [5]	also measured
CCn1nc(C)cc1C(=O)/N=c1\[nH]c2cc(-c3ncn[nH]3)cc(OC)c2n1[C@H]1CC[C@H](n2/c(=N/C(=O)c3cc(C)nn3CC)[nH]c3cc(C(N)=O)cc(OCCCN4CCOCC4)c32)CC1	3.86	> 50	> 50000	0.48	–	–
CCn1nc(C)cc1C(=O)/N=c1\[nH]c2cc(C(N)=O)cc(OC)c2n1C/C=C/Cn1/c(=N/C(=O)c2cc(C)nn2CC)[nH]c2cc(-c3ncn[nH]3)cc(OCCCN3CCOCC3)c21	17	> 50	330	2.17	–	–
CCn1nc(C)cc1C(=O)/N=c1\[nH]c2cc(-c3cn(CCOCCOC)nn3)cc(OC)c2n1C/C=C/Cn1/c(=N/C(=O)c2cc(C)nn2CC)[nH]c2cc(C(N)=O)cc(OCCCN3CCOCC3)c21	17.2	–	–	1.16	–	–
CCn1nc(C)cc1C(=O)/N=c1\[nH]c2cc(C(N)=O)cc(OC)c2n1C/C=C/Cn1c(C(=O)CCC(=O)OC)nc2cc(C(N)=O)cc(OCCCN3CCOCC3)c21	0.83	–	–	–	0.9	–
CCn1nc(C)cc1C(=O)/N=c1\[nH]c2cc(-c3ncn[nH]3)cc(OC)c2n1C/C=C/Cn1/c(=N/C(=O)c2cc(C)nn2CC)[nH]c2cc(C#N)cc(OCCCN3CCOCC3)c21	11.1	> 50	26000	1.34	–	–
CCn1nc(C)cc1C(=O)Nc1nc2cc(C(N)=O)cc(OC)c2n1C/C=C/Cn1c(NC(=O)c2cc(C)nn2CC)nc2cc(C(N)=O)cc(OCCCN3CCOCC3)c21 [listing 1 of 2 here]	–	–	–	–	–	IC50 [6]: > 40 µM
CCn1nc(C)cc1C(=O)/N=c1\[nH]c2cc(-c3ncn[nH]3)cc(OC)c2n1C/C=C/Cn1/c(=N/C(=O)c2cc(C)nn2CC)[nH]c2cc(C(N)=O)cc(OCCCO)c21	16.7	> 50	2660	0.96	–	–
CCn1nc(C)cc1C(=O)/N=c1\[nH]c2cc(C3=NCCO3)cc(OC)c2n1C/C=C/Cn1/c(=N/C(=O)c2cc(C)nn2CC)[nH]c2cc(C(N)=O)cc(OCCCN3CCOCC3)c21	18.3	> 50	1540	0.99	–	–
CCn1nc(C)cc1/C=C/c1nc2cc(C(N)=O)cc(OC)c2n1C/C=C/Cn1c(/C=C/c2cc(C)nn2CC)nc2cc(C(N)=O)cc(OCCCN3CCOCC3)c21	0.98	–	–	0.96	–	–
CCn1nc(C)cc1C(=O)/N=c1\[nH]c2cc(-c3ncn[nH]3)cc(OC)c2n1C/C=C/Cn1/c(=N/C(=O)c2cc(C)nn2CC)[nH]c2cc(C(N)=O)cc(OCCCN3CCOCC3)c21.Cl.Cl.Cl	–	–	–	–	–	solubility [7]: 71.3 mg/mL; IC50 [6]: > 40 µM
CCn1nc(C)cc1C(=O)/N=c1\[nH]c2cc(-c3ncn[nH]3)cc(OC)c2n1CCCCn1/c(=N/C(=O)c2cc(C)nn2CC)[nH]c2cc(C(N)=O)cc(OCCCN3CCOCC3)c21	1.28	–	–	–	1.2	–
CCn1nc(C)cc1CCc1nc2cc(C(N)=O)cc(OC)c2n1C/C=C/Cn1c(CCc2cc(C)nn2CC)nc2cc(C(N)=O)cc(OCCCN3CCOCC3)c21	0.95	–	–	0.9	–	–
CCn1nc(C)cc1C(=O)/N=c1\[nH]c2cc(-c3ncc[nH]3)cc(OC)c2n1C/C=C/Cn1/c(=N/C(=O)c2cc(C)nn2CC)[nH]c2cc(C(N)=O)cc(OCCCN3CCOCC3)c21	17.5	> 50	3280	1.42	–	–
CCn1nc(C)cc1C(=O)/N=c1\[nH]c2cc(C#N)cc(OC)c2n1C/C=C/Cn1/c(=N/C(=O)c2cc(C)nn2CC)[nH]c2cc(C#N)cc(OCCCN3CCOCC3)c21	7.9	> 50	> 50000	–	1.16	–
CCn1nc(C)cc1C(=O)/N=c1\[nH]c2cc(C(N)=O)cc(OC)c2n1C/C=C/Cn1/c(=N/C(=O)c2cc(C)nn2CC)[nH]c2cc(-c3ncc[nH]3)cc(OCCCN3CCOCC3)c21	17.3	> 50	790	1.18	–	–
CCn1nc(C)cc1C(=O)/N=c1\[nH]c2cc(-c3ncn[nH]3)cc(OC)c2n1[C@H]1CC[C@@H](n2/c(=N/C(=O)c3cc(C)nn3CC)[nH]c3cc(C(N)=O)cc(OCCCN4CCOCC4)c32)CC1	1.14	–	–	–	0.59	–
COc1cc(C(N)=O)cc2nc(C(=O)CCC(=O)O)n(C/C=C/Cn3c(C(=O)CCC(=O)O)nc4cc(C(N)=O)cc(OCCCN5CCOCC5)c43)c12	9	–	–	–	1.4	–
CCn1nc(C)cc1C(=O)/N=c1\[nH]c2cc(-c3ncn[nH]3)cc(OC)c2n1C/C=C/Cn1/c(=N/C(=O)c2cc(C)nn2CC)[nH]c2cc(-c3ncn[nH]3)cc(OCCCN3CCOCC3)c21	4.9	–	–	1.18	–	–
CCn1nc(C)cc1C(=O)/N=c1\[nH]c2cc(C(N)=O)cc(OC)c2n1C/C=C/Cn1c(C(=O)CCC(=O)O)nc2cc(C(N)=O)cc(OCCCN3CCOCC3)c21	0.86	–	–	–	0.93	–
CCn1nc(C)cc1C(=O)/N=c1\[nH]c2cc(-c3nc(C)n[nH]3)cc(OC)c2n1C/C=C/Cn1/c(=N/C(=O)c2cc(C)nn2CC)[nH]c2cc(C(N)=O)cc(OCCCN3CCOCC3)c21	18.8	> 50	2550	0.92	–	–
CCn1nc(C)cc1C(=O)Nc1nc2cc(C(N)=O)cc(OC)c2n1C/C=C/Cn1c(NC(=O)c2cc(C)nn2CC)nc2cc(C(N)=O)cc(OCCCN3CCOCC3)c21 [listing 2 of 2 here]	–	–	–	–	–	MRT inf [8]: 38 min; AUC(0-t) [9]: 657 ng·h/mL; clearance [10]: 26 mL/min/kg; half-life [11]: 68.4 min; AUC(0-inf) [12]: 666 ng·h/mL; Vd [13]: 0.965 L/kg
CCn1nc(C)cc1C(=O)/N=c1\[nH]c2cc(-c3ncn[nH]3)cc(OC)c2n1C/C=C/Cn1/c(=N/C(=O)c2cc(C)nn2CC)[nH]c2cc(C(N)=O)c3ccoc3c21	17	–	–	–	1.14	–
CCn1nc(C)cc1C(=O)/N=c1\[nH]c2cc(-c3ncn[nH]3)cc(OC)c2n1C/C=C/Cn1/c(=N/C(=O)c2cc(C)nn2CC)[nH]c2cc(C(N)=O)c3c(c21)OCCO3	1.58	–	–	–	1.1	–
CCn1nc(C)cc1C(=O)/N=c1\[nH]c2cc(C(N)=O)cc(OC)c2n1C/C=C/Cn1/c(=N/C(=O)c2cc(C)nn2CC)[nH]c2cc(C#N)cc(OCCCN3CCOCC3)c21	13.4	> 50	1020	1.07	–	–
COC(=O)CCC(=O)c1nc2cc(C(N)=O)cc(OC)c2n1C/C=C/Cn1c(C(=O)CCC(=O)OC)nc2cc(C(N)=O)cc(OCCCN3CCOCC3)c21	6.16	> 50	29100	1.01	–	–
CCn1nc(C)cc1C(=O)/N=c1\[nH]c2cc(-c3ncc[nH]3)cc(OC)c2n1C/C=C/Cn1/c(=N/C(=O)c2cc(C)nn2CC)[nH]c2cc(-c3ncc[nH]3)cc(OCCCN3CCOCC3)c21	1.22	–	–	1.21	–	–
